Data reported in ChEMBL document CHEMBL4308830, “Design, Synthesis, and Characterization of 4-Undecylpiperidine-2-carboxamides as Positive Allosteric Modulators of the Serotonin (5-HT) 5-HT2C Receptor” (J Med Chem, 2018).
The source made the active and inactive calls. No cut-off for these calls is given here.

Assays:
[1] = Tmax in Sprague-Dawley rat at 10 mg/kg, po administered as single dose; format: ADME, organism-based; details: in vivo
[2] = tested on: Rattus norvegicus; experiment: Increase in WAY163909-induced suppression of spontaneous locomotor activity in Sprague-Dawley rat assessed as reduction in total vertical activity at 5 mg/kg, ip administered as single dose measured for 30 mins; format: functional, organism-based
Outline: (§1)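 Rats (n = 9–10/group) received SB242084 (1 mg/kg ip) or vehicle (8% 2-hydroxypropyl-β-cyclodextrin) 15 min before ip WAY163909 (1 mg/kg) plus compound (5 mg/kg). They were placed in monitors immediately; ambulations and vertical activity were totalled over 30 min. Analysis: ANOVA with Bonferroni comparisons.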

[3] = AUC (0 to infinity) in Sprague-Dawley rat at 5 mg/kg, iv administered as single dose; format: ADME, organism-based; set-up: dose 5 mg/kg, time infinity, route intravenous; details: in vivo
[4] = target: 5-hydroxytryptamine receptor 1D (Homo sapiens) (UniProt P28221); experiment: Displacement of [3H]-GR125743 from recombinant human 5-HT1DR expressed in HEKT cell membranes at 10 uM after 90 mins by scintillation counting method relative to control
[5] = tested on: Rattus norvegicus; experiment: Increase in WAY163909-induced suppression of spontaneous locomotor activity in Sprague-Dawley rat assessed as reduction in total ambulation at 5 mg/kg, ip administered as single dose measured for 30 mins; format: functional, organism-based; outline: as §1
[6] = target: Sodium-dependent serotonin transporter (Homo sapiens) (UniProt P31645); experiment: Displacement of [3H]-citalopram from recombinant human SERT expressed in HEK cell membranes at 10 uM after 90 mins by scintillation counting method relative to control
[7] = tested on: Rattus norvegicus; experiment: Reduction in cocaine cue reactivity in Sprague-Dawley rat assessed as decrease in active lever presses at 1 mg/kg, ip administered as single dose 15 mins prior to self administration of cocaine; format: functional, organism-based
Outline: (§2)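 Catheterized male Sprague–Dawley rats self-administered cocaine (0.75 mg/kg/infusion iv, each paired with light/pump cue) in 14 daily 180 min sessions, reaching FR5 stability. After 24 h they received saline (1 mL/kg ip) or compound (1 mg/kg ip) 15 min before a cue reactivity test.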

[8] = Terminal half life in Sprague-Dawley rat at 10 mg/kg, po administered as single dose; format: ADME, organism-based; details: in vivo
[9] = tested on: Rattus norvegicus; experiment: Drug discrimination in WAY163909-trained Sprague-Dawley rat assessed as increase in WAY163909-appropriate lever responding at 1 mg/kg, ip co-treated with WAY163909 15 mins prior to test relative to control; format: functional
[10] = AUC (0 to infinity) in Sprague-Dawley rat at 10 mg/kg, po administered as single dose; format: ADME, organism-based; set-up: dose 10 mg/kg, time infinity, route oral; details: in vivo
[11] = target: D(2) dopamine receptor (Homo sapiens) (UniProt P14416); experiment: Displacement of [3H]-N-methylspiperone from recombinant human D2R expressed in fibroblast membranes at 10 uM after 90 mins by scintillation counting method relative to control; format: cell membranes
[12] = target: 5-hydroxytryptamine receptor 1E (Homo sapiens) (UniProt P28566); experiment: Displacement of [3H]-5-HT from recombinant human 5-HT1ER expressed in HEK cell membranes at 10 uM after 90 mins by scintillation counting method relative to control
[13] = target: D(1A) dopamine receptor (Homo sapiens) (UniProt P21728); experiment: Displacement of [3H]-SCH23390 from recombinant human D1R expressed in HEKT cell membranes at 10 uM after 90 mins by scintillation counting method relative to control
[14] = tested on: Rattus norvegicus; experiment: Suppression of spontaneous locomotor activity in Sprague-Dawley rat assessed as reduction in total ambulation at 5 mg/kg, ip administered as single dose measured for 30 mins; format: functional, organism-based
Outline: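 Male Sprague–Dawley rats naive to activity monitors (n = 7–8/group) received saline (1 mL/kg ip) or compound (0.5, 1 or 5 mg/kg ip) immediately before testing. Ambulations and vertical counts were taken in 5 min bins for 90 min and totalled over the first 30 min. Analysis: one-way ANOVA with Dunnett's comparisons to vehicle.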

[15] = target: 5-hydroxytryptamine receptor 1A (Homo sapiens) (UniProt P08908); experiment: Displacement of [3H]-8-OH-DPAT from recombinant human 5-HT1AR expressed in CHO cell membranes at 10 uM after 90 mins by scintillation counting method relative to control
[16] = tested on: Rattus norvegicus; experiment: Increase in WAY163909-induced suppression of spontaneous locomotor activity in Sprague-Dawley rat assessed as reduction in total ambulation at 5 mg/kg, ip cotreated with WAY163909 at 15 mins post 5-HT2C antagonist SB242084 treatment measured for 30 mins; format: functional, organism-based; outline: as §1
[17] = target: D(1B) dopamine receptor (Homo sapiens) (UniProt P21918); experiment: Displacement of [3H]-SCH23390 from recombinant human D5R expressed in HEKT cell membranes at 10 uM after 90 mins by scintillation counting method relative to control
[18] = Oral bioavailability in Sprague-Dawley rat at 10 mg/kg administered as single dose; format: ADME, organism-based; details: in vivo
[19] = target: 5-hydroxytryptamine receptor 3A (Homo sapiens) (UniProt P46098); experiment: Displacement of [3H]-LY278584 from recombinant human 5-HT3R expressed in HEK cell membranes at 10 uM after 90 mins by scintillation counting method relative to control
[20] = target: T1, 5-hydroxytryptamine receptor 2C (Homo sapiens) (UniProt P28335); experiment: Positive allosteric modulation of human 5-HT2CR expressed in CHO cells assessed as increase in 5-HT-induced intracellular calcium release at 0.000001 to 1 uM preincubated for 15 mins followed by 5-HT addition by calcium-4 dye based FLIPR assay; format: functional, cell-based
T1 sequence (whole entry): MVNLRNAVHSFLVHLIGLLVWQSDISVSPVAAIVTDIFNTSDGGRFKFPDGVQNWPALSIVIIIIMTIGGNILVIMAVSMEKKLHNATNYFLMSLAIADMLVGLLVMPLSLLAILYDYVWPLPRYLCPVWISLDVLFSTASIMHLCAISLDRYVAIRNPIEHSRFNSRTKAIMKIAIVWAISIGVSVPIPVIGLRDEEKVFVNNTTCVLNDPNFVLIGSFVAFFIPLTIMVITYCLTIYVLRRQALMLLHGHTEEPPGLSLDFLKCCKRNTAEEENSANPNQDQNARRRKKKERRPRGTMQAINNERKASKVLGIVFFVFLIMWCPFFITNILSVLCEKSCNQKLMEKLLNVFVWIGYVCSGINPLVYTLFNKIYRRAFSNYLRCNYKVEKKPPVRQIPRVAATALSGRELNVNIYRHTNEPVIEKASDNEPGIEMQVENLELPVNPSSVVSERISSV
Outline: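 CHO cells stably expressing human unedited (INI) 5-HT2CR, passages 6–16, grown at 37 °C in medium with 5% FBS and hygromycin. Plated cells were serum-starved 3 h, then loaded 60 min at 37 °C plus 15 min at room temperature with Calcium 4 dye and 2.5 mM probenecid in HBSS pH 7.4. Compound (1 pM, 1 nM, 1 μM) was added 15 min before 5-HT (10 pM–10 μM), and fluorescence peak height was read.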

[21] = tested on: Rattus norvegicus; experiment: Effect on inactive lever presses in Sprague-Dawley rat at 1 mg/kg, ip administered as single dose 15 mins prior to self administration of cocaine; format: organism-based; details: in vivo, 0.25 h; outline: as §2
[22] = Cmax in Sprague-Dawley rat at 10 mg/kg, po administered as single dose; format: ADME, organism-based; set-up: dose 10 mg/kg, route oral; details: in vivo

D(1B) dopamine receptor (Homo sapiens), sequence (P21918 whole entry): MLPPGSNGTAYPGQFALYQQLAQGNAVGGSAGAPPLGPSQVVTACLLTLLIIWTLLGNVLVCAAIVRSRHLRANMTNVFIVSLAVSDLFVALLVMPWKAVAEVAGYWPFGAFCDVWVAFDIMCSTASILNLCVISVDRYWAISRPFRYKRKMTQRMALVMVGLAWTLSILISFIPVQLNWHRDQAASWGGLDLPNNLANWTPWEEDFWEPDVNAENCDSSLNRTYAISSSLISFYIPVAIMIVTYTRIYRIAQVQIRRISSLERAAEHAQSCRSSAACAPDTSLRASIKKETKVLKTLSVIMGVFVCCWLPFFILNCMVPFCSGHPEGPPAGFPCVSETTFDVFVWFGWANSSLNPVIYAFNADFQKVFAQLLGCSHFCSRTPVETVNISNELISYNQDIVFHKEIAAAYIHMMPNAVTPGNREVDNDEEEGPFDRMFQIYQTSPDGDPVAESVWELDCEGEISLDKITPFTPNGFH
5-hydroxytryptamine receptor 3A (Homo sapiens), sequence (P46098 whole entry): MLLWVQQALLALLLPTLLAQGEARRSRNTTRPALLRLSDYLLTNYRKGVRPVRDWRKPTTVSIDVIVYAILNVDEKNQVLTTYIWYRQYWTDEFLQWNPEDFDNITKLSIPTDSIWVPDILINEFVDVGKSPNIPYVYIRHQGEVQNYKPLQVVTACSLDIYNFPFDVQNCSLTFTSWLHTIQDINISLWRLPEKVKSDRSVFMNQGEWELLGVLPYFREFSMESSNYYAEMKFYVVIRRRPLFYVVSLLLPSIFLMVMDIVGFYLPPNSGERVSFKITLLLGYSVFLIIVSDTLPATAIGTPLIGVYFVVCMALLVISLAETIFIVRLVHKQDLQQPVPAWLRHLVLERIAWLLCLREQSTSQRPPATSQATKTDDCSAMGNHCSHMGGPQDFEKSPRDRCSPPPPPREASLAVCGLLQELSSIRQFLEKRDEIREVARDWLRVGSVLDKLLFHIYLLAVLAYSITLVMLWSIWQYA
D(2) dopamine receptor (Homo sapiens), sequence (P14416 whole entry): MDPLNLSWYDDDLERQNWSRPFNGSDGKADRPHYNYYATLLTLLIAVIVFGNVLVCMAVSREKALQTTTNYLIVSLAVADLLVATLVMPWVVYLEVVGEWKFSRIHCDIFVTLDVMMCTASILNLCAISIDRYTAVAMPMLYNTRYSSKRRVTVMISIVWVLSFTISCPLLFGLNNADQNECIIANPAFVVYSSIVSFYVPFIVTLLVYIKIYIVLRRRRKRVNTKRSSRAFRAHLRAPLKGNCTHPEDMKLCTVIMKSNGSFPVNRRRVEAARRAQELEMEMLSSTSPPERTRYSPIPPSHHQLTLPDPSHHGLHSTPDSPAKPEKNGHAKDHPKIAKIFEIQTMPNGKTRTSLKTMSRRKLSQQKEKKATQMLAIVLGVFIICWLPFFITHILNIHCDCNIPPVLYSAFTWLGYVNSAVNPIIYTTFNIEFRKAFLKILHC
5-hydroxytryptamine receptor 1D (Homo sapiens), sequence (P28221 whole entry): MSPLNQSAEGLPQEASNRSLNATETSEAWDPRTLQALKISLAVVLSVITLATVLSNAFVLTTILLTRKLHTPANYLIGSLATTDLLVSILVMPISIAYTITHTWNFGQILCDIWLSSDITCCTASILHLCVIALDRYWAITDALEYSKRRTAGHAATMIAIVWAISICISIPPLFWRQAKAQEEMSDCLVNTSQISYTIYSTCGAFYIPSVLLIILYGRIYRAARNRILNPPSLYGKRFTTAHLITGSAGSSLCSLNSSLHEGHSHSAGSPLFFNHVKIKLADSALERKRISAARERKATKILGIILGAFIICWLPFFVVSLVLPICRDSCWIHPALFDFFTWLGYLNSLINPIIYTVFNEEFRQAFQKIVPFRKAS
5-hydroxytryptamine receptor 1A (Homo sapiens), sequence (P08908 whole entry): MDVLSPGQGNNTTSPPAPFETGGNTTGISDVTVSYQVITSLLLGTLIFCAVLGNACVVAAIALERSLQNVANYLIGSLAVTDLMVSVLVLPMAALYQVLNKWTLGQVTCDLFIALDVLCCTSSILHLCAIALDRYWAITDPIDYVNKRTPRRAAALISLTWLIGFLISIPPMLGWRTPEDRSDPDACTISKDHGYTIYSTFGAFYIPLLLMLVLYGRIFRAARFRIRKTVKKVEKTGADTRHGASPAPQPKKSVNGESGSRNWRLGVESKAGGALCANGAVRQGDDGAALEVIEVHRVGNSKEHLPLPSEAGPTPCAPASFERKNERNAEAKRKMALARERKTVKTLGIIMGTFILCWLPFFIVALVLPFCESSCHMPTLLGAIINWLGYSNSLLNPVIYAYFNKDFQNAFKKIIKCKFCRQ
5-hydroxytryptamine receptor 1E (Homo sapiens), sequence (P28566 whole entry): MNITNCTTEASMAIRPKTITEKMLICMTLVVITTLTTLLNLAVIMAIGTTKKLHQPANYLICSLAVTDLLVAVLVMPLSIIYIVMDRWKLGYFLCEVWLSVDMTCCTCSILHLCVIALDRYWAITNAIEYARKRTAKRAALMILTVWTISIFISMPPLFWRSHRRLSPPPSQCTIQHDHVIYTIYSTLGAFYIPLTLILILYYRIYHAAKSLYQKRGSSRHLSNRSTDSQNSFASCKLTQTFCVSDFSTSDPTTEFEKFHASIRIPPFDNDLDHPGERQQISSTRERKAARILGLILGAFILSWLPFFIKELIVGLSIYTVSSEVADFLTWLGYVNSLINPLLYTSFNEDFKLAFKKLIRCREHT
Sodium-dependent serotonin transporter (Homo sapiens), sequence (P31645 whole entry, looked up): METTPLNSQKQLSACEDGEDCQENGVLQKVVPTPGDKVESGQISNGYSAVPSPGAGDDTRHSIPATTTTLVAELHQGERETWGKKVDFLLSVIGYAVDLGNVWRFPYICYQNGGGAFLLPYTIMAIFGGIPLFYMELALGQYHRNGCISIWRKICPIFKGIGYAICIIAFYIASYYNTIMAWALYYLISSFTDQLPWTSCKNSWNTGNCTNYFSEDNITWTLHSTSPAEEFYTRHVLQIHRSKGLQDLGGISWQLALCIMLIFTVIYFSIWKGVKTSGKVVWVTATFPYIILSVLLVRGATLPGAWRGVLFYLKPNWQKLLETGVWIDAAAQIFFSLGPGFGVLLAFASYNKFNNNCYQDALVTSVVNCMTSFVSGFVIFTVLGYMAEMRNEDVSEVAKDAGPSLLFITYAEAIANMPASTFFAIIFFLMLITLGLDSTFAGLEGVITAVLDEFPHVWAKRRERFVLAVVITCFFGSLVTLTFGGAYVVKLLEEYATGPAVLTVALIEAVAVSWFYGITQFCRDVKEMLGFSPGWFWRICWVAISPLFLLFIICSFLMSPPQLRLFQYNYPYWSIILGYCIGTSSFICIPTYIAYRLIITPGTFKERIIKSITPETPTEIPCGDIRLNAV
D(1A) dopamine receptor (Homo sapiens), sequence (P21728 whole entry): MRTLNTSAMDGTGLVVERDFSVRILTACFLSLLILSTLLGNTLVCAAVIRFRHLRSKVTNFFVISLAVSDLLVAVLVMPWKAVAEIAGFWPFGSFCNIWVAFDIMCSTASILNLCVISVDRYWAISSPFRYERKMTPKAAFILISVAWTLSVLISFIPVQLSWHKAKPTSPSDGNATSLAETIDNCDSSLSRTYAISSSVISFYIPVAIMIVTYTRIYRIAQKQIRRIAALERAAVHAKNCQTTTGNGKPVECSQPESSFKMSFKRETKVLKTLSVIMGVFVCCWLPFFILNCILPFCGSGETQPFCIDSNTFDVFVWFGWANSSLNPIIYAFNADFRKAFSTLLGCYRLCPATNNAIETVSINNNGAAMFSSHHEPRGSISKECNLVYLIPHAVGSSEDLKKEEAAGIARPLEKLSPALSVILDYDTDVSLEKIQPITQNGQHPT

Which results are given for CCCCCCCCCCC[C@@H]1CCN[C@H](C(=O)NCC(O)CO)C1 (relative stereo)?
Tmax [1]: 3.3 h; Activity [2]: Active; AUC [3]: 939 ng·h/mL; inhibition [4]: 5.5%; Activity [5]: Active; inhibition [6]: 24.8%; Activity [7]: Active; beta t1/2 [8]: 5.82 h; Emax at 1 mg/kg [9]: 45%; AUC [10]: 737 ng·h/mL; inhibition [11]: 28.8%; inhibition [12]: 0.7%; inhibition [13]: 29.3%; Activity [14]: Active; inhibition [15]: 25.7%; Activity [16]: inactive; inhibition [17]: 32.5%; F [18]: 39.1%; inhibition [19]: 27%; Activity [20]: Active; Activity [21]: Non-Toxic; Cmax [22]: 68.1 ng/mL
